TAAR1 antag = human TAAR1 antagonism; CHO RD-HGA16 TAAR1, Fluo-8 calcium fluorescence, antagonist; 360,000 compounds, 1.5% hits; Q96RJ0; inhibition, % at 3 µM;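 active = inhibition above a per-plate cutoff, the mean inhibition of test compounds on that plate plus 3 SD, cut at about 49% in these data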;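 note: 0% = DMSO plus EC80 beta-PEA response and 100% = DMSO alone without agonist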
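Material: RD-HGA16 CHO cells with stable hTAAR1 and Gα16; Dosing: single nominal final test compound concentration of 3 µM; Schedule: seeding 17-24 h prior, 75-min 37 °C, 30-min RT dye loading; Detection: kinetic Fluo-8 calcium fluorescence measurement; Measure: % inhibition from peak post-agonist over basal fluorescence ratio; Benchmarks: vehicle and agonist controls.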
TAAR1 ag = human TAAR1 agonism; Q96RJ0; CHO RD-HGA16 TAAR1, Fluo-8 calcium fluorescence; vehicle wells 0%, saturating PEA agonist 100%; activation, % at 3 µM; 360,000 compounds, 0.99% hits; AID 624467;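 active = activation above the mean activation of all test compounds in the run plus 3 SD, cut at about 38% in these data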
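Repeats: no replicates (n 1) | Material: CHO-derived RD-HGA16 cells with stable Gα16 and human TAAR1 | Technique: Kinetic Fluo-8 calcium fluorescence | Schedule: 17-24 h seeding, 75 min 37 °C dye, 30 min RT | Evaluation: % activation from peak over basal fluorescence ratio, DMSO-to-PEA scaled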
NTR1 agonist = agonists of human neurotensin receptor NTR1; NTR1-U2OS beta-arrestin-GFP spot imaging, agonist mode; activation, % at 20 µM; 330,000 compounds, 0.17% hits; P30989;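 active = activation at or above 40% of the spot to cytoplasm intensity ratio, with at least 20 cells analyzed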;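 note: 0% = DMSO without peptide and 100% = 100 nM NTR1 peptide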
CHO parental Ca = counter-screen: ATP calcium response change in parental CHO cells; inhibition, % at 5.6 µM; AID 463079; 330,000 compounds, 0.63% hits; parental CHO-K1, ATP-induced calcium, Fluo-8 fluorescence;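 active = inhibition above that plate's mean sample inhibition plus 3 SD, cut at about 26% in these data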;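 note: 0% = ATP-challenged DMSO wells and 100% = DMSO wells without ATP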
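Material: parental CHO cells / Compound: single nominal dose of 5.6 µM per compound / Signal: Fluo-8 fluorescence / Replicates: singlicate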
OX1R antag-1 = blocks the human orexin 1 receptor | OX1R-expressing cells, FRET antagonist read-out | O43613 | inhibition, % at 6.6 µM | 330,000 compounds, 1.8% hits | AID 485270; in the data active = inhibition mostly above about 38%, no sharp cut-off; inactive = mostly below about 40%;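 note: 0% = agonist challenge alone and 100% = reference antagonist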
Target sequence (O43613 whole entry, looked up): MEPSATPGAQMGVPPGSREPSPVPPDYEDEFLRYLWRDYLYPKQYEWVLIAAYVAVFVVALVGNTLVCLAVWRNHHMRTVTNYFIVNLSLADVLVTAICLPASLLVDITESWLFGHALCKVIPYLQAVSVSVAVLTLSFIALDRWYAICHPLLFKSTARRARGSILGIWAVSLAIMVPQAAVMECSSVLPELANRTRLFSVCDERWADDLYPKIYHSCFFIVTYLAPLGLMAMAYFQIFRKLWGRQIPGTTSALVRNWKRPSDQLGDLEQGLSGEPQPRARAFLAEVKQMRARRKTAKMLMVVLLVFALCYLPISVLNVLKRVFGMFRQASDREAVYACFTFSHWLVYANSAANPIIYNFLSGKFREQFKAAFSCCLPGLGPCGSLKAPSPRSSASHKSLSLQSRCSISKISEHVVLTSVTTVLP
OX1R antag-2 = human HCRTR1 antagonism. 330,000 compounds, 0.43% hits. inhibition, % at 5 µM. CHO/OX1R cells, Fluo-8 calcium fluorescence, orexin A. O43613;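 active = inhibition above its plate's threshold, mean inhibition of all tested compounds on the plate plus 3 SD, cut at about 37% in these data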;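 note: 0% = orexin A challenge wells and 100% = SB-334867-A antagonist wells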
Numbers without * were called inactive; nt = no result shown. Shown are actives, neighbours in structure and some others; about 4% of the full set was active somewhere.

SMILES | TAAR1 antag | TAAR1 ag | NTR1 agonist | CHO parental Ca | OX1R antag-1 | OX1R antag-2
COc1ccc(CCN2CC(C(=O)O)CC2=O)cc1 (stereo not given) | 8 | 1 | 1 | 8 | 3 | 3
CC1C(=O)N2CCCc3cc(NC(=O)C(=O)NCc4cccnc4)cc1c32 (stereo not given) | 14 | 0 | 3 | -6 | 20 | 13
O=[N+]([O-])c1cc([N+](=O)[O-])c(N2CCCCCC2)cc1NCCO | 12 | 2 | 9 | -7 | 11 | -15
COc1ccc(/C=C/C(=O)NC(=S)NNC(=O)c2cccnc2)cc1 | -11 | 12 | 0 | 3 | 18 | -2
Cc1cc(S(=O)(=O)NCc2ccccc2)ccc1OCC(=O)Nc1cccc([N+](=O)[O-])c1 | 41 | 9 | 5 | 49* | 84* | 53*
COC(=O)c1cc2c(c3c4cc(OC)ccc4n(S(=O)(=O)c4ccc(OC)cc4)c13)C(=O)N(Cc1ccc(N(C)C)cc1)C2 | -14 | 0 | nt | nt | nt | nt
COc1ccc(CCNC(=O)COC(=O)/C=C/c2ccc3c(c2)OCO3)cc1 | 7 | 8 | -1 | 32* | 20 | -21
O=c1c2ccccc2ncn1-c1cccc([N+](=O)[O-])c1 | -17 | 0 | 0 | 9 | 22 | -6
Cc1ccc(C(=O)NCCOc2cccc3cccnc23)cc1Cl | -23 | 24 | 0 | -20 | 31 | -27
COC(=O)[C@@H](NC(=O)c1ccc2c(c1)S(=O)(=O)c1ccccc1C2=O)C(C)C | 15 | 2 | 0 | -8 | 73* | -41
Clc1cccc(CN2CCN(c3ncc(Cc4ccccc4)cn3)CC2)c1Cl | -10 | -1 | nt | nt | nt | nt
CCN(CC)CCCNC(=O)C1CCN(c2ncnc3c2sc2cccc(F)c23)CC1 | -30 | 0 | 0 | -11 | 31 | -18
O=C(c1ccccc1NS(=O)(=O)c1ccccc1)N1CCCCCC1 | 5 | 1 | 0 | -14 | 23 | -17
O=c1cc(O)c2ccc(O)cc2o1 | -2 | 7 | 2 | -7 | 10 | -3
O=S(=O)(c1ccccc1)N1CCN(c2ccnc3cc(Cl)ccc23)CC1 | 39 | 6 | 5 | 89* | 29 | 38
CCOC(=O)CCCNc1ccc([N+](=O)[O-])cc1[N+](=O)[O-] | -8 | 0 | 3 | 5 | 71* | -6
CCn1nc(Cc2cccc3ccccc23)c(C#N)c1N | -11 | 12 | -4 | -7 | 15 | -12
CCOCCCNC(=O)CSc1nnc(-c2ccc(S(=O)(=O)N3CCCC3)cc2)n1C | 1 | 3 | 0 | 1 | 10 | 8
Cc1ccc2sc(NC(=O)c3cccc(N4C(=O)CCC4=O)c3)nc2c1C | 45 | 48* | 1 | 11 | 26 | 11
O=C1CCCN2N=C(SCC(=O)Nc3cccc(C(F)(F)F)c3)SC2=N1 | 2 | 25 | 0 | 37* | 29 | -14
O=S(=O)(NCC1CCCO1)c1ccc(NS(=O)(=O)c2ccc(F)cc2)cc1 (stereo not given) | 2 | 1 | -2 | 3 | 4 | -17
CCN1C(=O)C(CC(=O)Nc2ccc(OC)cc2)N(CCc2ccc(OC)cc2)C1=S (stereo not given) | 51* | 28 | 3 | -24 | 0 | 11
CCn1c(=NC(=O)CS(=O)(=O)c2ccccc2)sc2cccc(OC)c21 | 7 | 3 | 5 | 5 | 33* | 20
Cc1ccc(NC(=O)CC2SC3=NCCN3C2=O)cc1 (stereo not given) | 8 | 2 | -2 | 33* | 8 | 14
CCCn1c(C(=O)OC)cc2c1ccn2-c1ccc(F)cc1 | -38 | 29 | 5 | -52 | 4 | -30
SMILES | TAAR1 antag | TAAR1 ag | NTR1 agonist | CHO parental Ca | OX1R antag-1 | OX1R antag-2
O=C(COc1ccc2ccccc2c1)Nc1ccc(Cc2ccncc2)cc1 | 26 | 3 | 3 | 24 | 35 | 59*
CCCCCCCCCCOC(=O)Cn1c(COc2ccccc2C)[n+](C)c2ccccc21 | nt | nt | 22 | 43* | 0 | 53*
COc1cc(C(=S)N2CCOCC2)cc(OC)c1OC(=O)c1cccc(C)c1 | -5 | -1 | 0 | -16 | 66* | 21
O=C(NCc1cccc(C(F)(F)F)c1)c1cc(Cl)cc(Cl)c1 | -6 | 9 | 9 | -22 | 42* | -33
CCCCCC/C(C)=C1/SC(=S)NC1=O | 15 | 4 | 0 | -6 | 45* | 14
Cc1ccc(S(=O)(=O)N2C[C@H]3C(=O)C[C@@H]4C(=O)N(c5ccccc5)C(=O)[C@@H]4[C@@H]3C[C@H]2c2cccc(Cl)c2)cc1 | 60* | 10 | nt | nt | nt | nt
O=S(=O)(NCCc1cn2ccccc2n1)c1ccc2c(c1)OCCO2 | -21 | 1 | 2 | -2 | 0 | -19
CSc1nc2nccc(-c3ccc(-c4ccccc4)cc3)n2n1 | 8 | 5 | 20 | -25 | 44* | 1
Cc1ccc(S(=O)(=O)N(CC2CO2)c2cc(Cl)ccc2Cl)cc1 (stereo not given) | -7 | -2 | 0 | -14 | 13 | -25
C[C@@H]1CN([C@H](C)CO)C(=O)c2cc(NS(=O)(=O)c3ccccc3)ccc2O[C@@H](C)CCCCO[C@@H]1CN(C)Cc1ccccc1 | -23 | -1 | nt | nt | nt | nt
Cc1c(C#N)c(O)n(C)c(=O)c1N=Nc1ccc(S(N)(=O)=O)cc1 | 13 | -1 | nt | nt | nt | nt
COC(=O)[C@]12CCCCC=C1N(CCc1ccc(OC)c(OC)c1)C(=O)[C@H](CC(=O)NCc1cccc3ccccc13)C2 | 43 | 5 | nt | nt | nt | nt
CCc1c(C)nc(SCC(=O)c2cccs2)c(C#N)c1C | 9 | 12 | 15 | -6 | 64* | -4
S=C(NCc1ccc(Cl)cc1)NC1CCN(Cc2ccccc2)CC1 | 7 | 51* | 3 | 8 | 14 | 4
Cc1coc2c(C)c3oc(=O)c(CCC(=O)N[C@@H](C)C(=O)N[C@@H](Cc4ccccc4)C(=O)O)c(C)c3cc12 | -3 | 0 | 3 | -10 | 45* | -8
Cc1cc(C(=O)CSc2nc3ccccc3[nH]2)c(C)n1Cc1ccco1 | 44 | 10 | 12 | 49* | 77* | 25
C=CC[C@H](CC(=O)N(CCO)Cc1ccccc1)C(=O)N[C@H](COC(=O)[C@@H](CC=C)Cc1ccc(F)cc1)Cc1c[nH]c2ccccc12 | 59* | 15 | 4 | -5 | 16 | 19
CC(=O)Oc1ccc(/C=C2/Oc3ccccc3C2=O)cc1 | -17 | 1 | 2 | 49* | 6 | 35
COc1ccc(CN2C(=O)[C@H]3Cc4c([nH]c5ccccc45)C(C)(C)N3C2=O)cc1 | 56* | 18 | 14 | -7 | 12 | -3
CCc1nc2ccc(C(=O)N3CCCCC3)cn2c1N(CCC(C)C)CCN(C)C | -39 | 2 | nt | nt | nt | nt
COc1ccc2c(c1)CCc1c(C(=O)NCCc3ccc(OC)c(OC)c3)noc1-2 | 49* | 12 | 3 | -22 | 26 | -21
Cc1[nH]nc2c1C(c1cccc(C(F)(F)F)c1)N(Cc1ccccc1)C2=O (stereo not given) | -33 | 3 | nt | nt | nt | nt

Bioassay records: PubChem BioAssay, several laboratories
